# In ChEMBL document CHEMBL1821687, “Discovery, synthesis, and biological evaluation of novel SMN protein modulators” (J Med Chem, 2011):
# pIC50: −log10 of the molar value. Active and inactive are the calls of the source. No cut-off for these calls is given here.
# Legend:
# [1] = Half-life in human serum; format: ADME, cell-free
# Liver = assay: Half-life in mouse liver microsome at 1 uM; format: ADME; conditions: microsomes
# [2] = target: Survival motor neuron protein (Homo sapiens) (UniProt Q16637); assay: Activation of SMN expressed in HEK293 cells by SMN2-promotor driven luciferase reporter gene assay; format: cell-based
# Sequence of Survival motor neuron protein (Homo sapiens) (Q16637 whole entry): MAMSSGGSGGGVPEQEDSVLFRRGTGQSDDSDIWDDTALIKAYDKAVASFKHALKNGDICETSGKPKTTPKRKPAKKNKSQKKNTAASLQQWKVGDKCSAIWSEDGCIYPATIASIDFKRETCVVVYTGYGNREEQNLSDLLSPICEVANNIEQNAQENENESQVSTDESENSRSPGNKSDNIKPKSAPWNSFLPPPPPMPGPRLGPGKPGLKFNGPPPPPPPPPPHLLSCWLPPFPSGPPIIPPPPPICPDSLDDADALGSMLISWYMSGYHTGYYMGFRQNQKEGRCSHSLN
# Procedure, shortened: (§1)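 HEK-293 cells stably carrying the SMN2 reporter construct, kept in DMEM with 10% FCS, glutamax, pyruvate, pen/strep and 200 µg/mL hygromycin, and assayed without hygromycin. 2,000 cells/well were plated and adhered overnight at 37 °C, 5% CO2. Compounds were added as a 7-point titration, 50 µM to 25 nM final, in 0.46% DMSO, for 30–36 h. OneGlo luminescence was normalized to 4.5 mM sodium butyrate (100%) and DMSO (0%).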
# Caco-2 [3] = assay: Apparent permeability from apical side to basolateral side of human Caco2 cells at 10 uM; format: ADME, cell-based; conditions: caco-2, 10 µM
# [4] = target: Survival motor neuron protein (Homo sapiens) (UniProt Q16637); assay: Activation of SMN in human fibroblast cells obtained from type 1 SMA patients assessed as increase in SMN protein level by quantitative Western blot method; format: cell-based
# Procedure, shortened: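 Type I SMA patient fibroblasts (3813 line) were seeded at 8,000 cells/cm2 24 h before dosing, with medium and compound renewed every 24 h for 72 h. Lysates (10 µg protein/lane) were immunoblotted for SMN (4f11 antibody) and α-tubulin. Band intensity was normalized to tubulin and expressed as fold over the DMSO control.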
# Caco-2 [5] = assay: Apparent permeability from basolateral side to apical side of human Caco2 cells at 10 uM; format: ADME, cell-based; conditions: caco-2, 10 µM
# [6] = target: Survival motor neuron protein (Homo sapiens) (UniProt Q16637); assay: Activation of SMN expressed in HEK293 cells assessed as concentration required to reach 50% of maximum luciferase signal by SMN2-promotor driven luciferase reporter gene assay; format: cell-based; procedure, shortened: as §1
# [7] = target: T1, Luciferin 4-monooxygenase (Luciola lateralis, UniProt Q01158); assay: Inhibition of fire fly luciferase; set-up: species or system Aquatica lateralis; conditions: for pIC50: read-out: IC50
# T1 sequence (Q01158 whole entry): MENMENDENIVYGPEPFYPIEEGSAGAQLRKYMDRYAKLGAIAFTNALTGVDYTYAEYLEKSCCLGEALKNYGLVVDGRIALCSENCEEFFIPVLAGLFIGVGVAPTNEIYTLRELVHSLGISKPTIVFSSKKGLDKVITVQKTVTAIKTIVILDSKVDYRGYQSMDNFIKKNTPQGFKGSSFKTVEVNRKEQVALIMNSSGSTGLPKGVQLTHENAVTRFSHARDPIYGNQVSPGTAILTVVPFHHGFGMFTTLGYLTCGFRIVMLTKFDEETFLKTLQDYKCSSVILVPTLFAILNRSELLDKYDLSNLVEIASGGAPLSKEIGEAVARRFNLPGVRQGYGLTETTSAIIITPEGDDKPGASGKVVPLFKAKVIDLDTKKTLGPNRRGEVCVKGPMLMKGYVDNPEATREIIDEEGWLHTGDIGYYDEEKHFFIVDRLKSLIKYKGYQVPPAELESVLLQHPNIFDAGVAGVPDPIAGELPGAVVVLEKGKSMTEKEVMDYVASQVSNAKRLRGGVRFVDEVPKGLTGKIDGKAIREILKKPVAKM
# [8] = target: Survival motor neuron protein (Homo sapiens) (UniProt Q16637); assay: Activation of SMN expressed in HEK293 cells assessed as rate of induction by SMN2-promotor driven luciferase reporter gene assay relative to basal level; format: cell-based; set-up: concentration or dose not given beside the values; procedure, shortened: as §1
# [9] = Plasma concentration in Swiss albino mouse at 30 mg/kg, po after 24 hrs; format: ADME, organism-based; set-up: dose 30 mg/kg, route oral
# Procedure, shortened: (§2)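 Male Swiss Albino mice received a single 30 mg/kg oral gavage dose. Compound levels were measured in plasma and brain over time, and PK parameters were derived from the concentration–time data.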
# Brain [10] = assay: Half-life in brain of Swiss albino mouse at 30 mg/kg, po; format: ADME, organism-based; set-up: dose 30 mg/kg, route oral; conditions: in vivo; procedure, shortened: as §2
# [11] = Plasma concentration in Swiss albino mouse at 30 mg/kg, po after 0.25 hrs; format: ADME, organism-based; set-up: dose 30 mg/kg, route oral; procedure, shortened: as §2
# Brain [12] = assay: Drug level in Swiss albino mouse brain at 30 mg/kg, po after 8 hrs; format: ADME, organism-based; set-up: dose 30 mg/kg, route oral; conditions: in vivo; procedure, shortened: as §2
# Plasma [13] = assay: Half-life in plasma of Swiss albino mouse at 30 mg/kg, po; format: ADME, organism-based; set-up: dose 30 mg/kg, route oral; conditions: in vivo; procedure, shortened: as §2
# [14] = Ratio of AUC in brain to AUC in plasma in Swiss albino mouse at 30 mg/kg, po; format: ADME, organism-based; set-up: dose 30 mg/kg, route oral; conditions: brain and plasma
# Procedure, shortened: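 Single oral gavage dose of 30 mg/kg given to male Swiss Albino mice; compound concentrations measured in both plasma and brain, from which brain and plasma exposure parameters were derived; animals observed for behavioural disturbance throughout the study.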
# [15] = Plasma concentration in Swiss albino mouse at 30 mg/kg, po after 2 hrs; format: ADME, organism-based; set-up: dose 30 mg/kg, route oral; procedure, shortened: as §2
# Brain [16] = assay: Drug level in Swiss albino mouse brain at 30 mg/kg, po after 1 hr; format: ADME, organism-based; set-up: dose 30 mg/kg, route oral; conditions: in vivo; procedure, shortened: as §2
# Brain [17] = assay: Drug level in Swiss albino mouse brain at 30 mg/kg, po after 24 hrs; format: ADME, organism-based; set-up: dose 30 mg/kg, route oral; conditions: in vivo; procedure, shortened: as §2
# [18] = Plasma concentration in Swiss albino mouse at 30 mg/kg, po after 12 hrs; format: ADME, organism-based; set-up: dose 30 mg/kg, route oral; procedure, shortened: as §2
# Brain [19] = assay: Drug level in Swiss albino mouse brain at 30 mg/kg, po after 0.083 hr; format: ADME, organism-based; set-up: dose 30 mg/kg, route oral; conditions: in vivo
# [20] = Plasma concentration in Swiss albino mouse at 30 mg/kg, po after 8 hrs; format: ADME, organism-based; set-up: dose 30 mg/kg, route oral; procedure, shortened: as §2
# [21] = Plasma concentration in Swiss albino mouse at 30 mg/kg, po after 0.083 hrs; format: ADME, organism-based; set-up: dose 30 mg/kg, route oral
# [22] = Plasma concentration in Swiss albino mouse at 30 mg/kg, po after 4 hrs; format: ADME, organism-based; set-up: dose 30 mg/kg, route oral; procedure, shortened: as §2
# Plasma [23] = assay: AUClast in plasma of Swiss albino mouse at 30 mg/kg, po; format: ADME, organism-based; set-up: time 0 - last, dose 30 mg/kg, route oral; conditions: in vivo; procedure, shortened: as §2
# Brain [24] = assay: Drug level in Swiss albino mouse brain at 30 mg/kg, po after 0.25 hr; format: ADME, organism-based; set-up: dose 30 mg/kg, route oral; conditions: in vivo; procedure, shortened: as §2
# Brain [25] = assay: AUC (infinity) in brain of Swiss albino mouse at 30 mg/kg, po; format: ADME, organism-based; set-up: time infinity, dose 30 mg/kg, route oral; conditions: in vivo; procedure, shortened: as §2
# Brain [26] = assay: AUClast in brain of Swiss albino mouse at 30 mg/kg, po; format: ADME, organism-based; set-up: time 0 - last, dose 30 mg/kg, route oral; conditions: in vivo; procedure, shortened: as §2
# Brain [27] = assay: Drug level in Swiss albino mouse brain at 30 mg/kg, po after 4 hrs; format: ADME, organism-based; set-up: dose 30 mg/kg, route oral; conditions: in vivo; procedure, shortened: as §2
# [28] = Plasma concentration in Swiss albino mouse at 30 mg/kg, po after 0.5 hrs; format: ADME, organism-based; set-up: dose 30 mg/kg, route oral; procedure, shortened: as §2
# Plasma [29] = assay: AUC (infinity) in plasma of Swiss albino mouse at 30 mg/kg, po; format: ADME, organism-based; set-up: dose 30 mg/kg, route oral, time infinity; conditions: in vivo; procedure, shortened: as §2
# Brain [30] = assay: Drug level in Swiss albino mouse brain at 30 mg/kg, po after 2 hrs; format: ADME, organism-based; set-up: dose 30 mg/kg, route oral; conditions: in vivo; procedure, shortened: as §2
# Plasma [31] = assay: Cmax in plasma of Swiss albino mouse at 30 mg/kg, po; format: ADME, organism-based; set-up: dose 30 mg/kg, route oral; conditions: in vivo; procedure, shortened: as §2
# Brain [32] = assay: Drug level in Swiss albino mouse brain at 30 mg/kg, po after 0.5 hr; format: ADME, organism-based; set-up: dose 30 mg/kg, route oral; conditions: in vivo; procedure, shortened: as §2
# [33] = Plasma concentration in Swiss albino mouse at 30 mg/kg, po after 1 hr; format: ADME, organism-based; set-up: dose 30 mg/kg, route oral; procedure, shortened: as §2
# Brain [34] = assay: Drug level in Swiss albino mouse brain at 30 mg/kg, po after 12 hrs; format: ADME, organism-based; set-up: dose 30 mg/kg, route oral; conditions: in vivo; procedure, shortened: as §2
# Brain [35] = assay: Cmax in brain of Swiss albino mouse at 30 mg/kg, po; format: ADME, organism-based; set-up: dose 30 mg/kg, route oral; conditions: in vivo; procedure, shortened: as §2
# [36] = target: Survival motor neuron protein (Homo sapiens) (UniProt Q16637); assay: Activation of SMN in human fibroblast cells obtained from type 1 SMA patients assessed as protein punctuate bodies per 100 nuclei at 37 to 3000 nM; format: cell-based
# Procedure, shortened: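 Type I SMA patient fibroblasts (3813 line) were treated with 37–3000 nM compound for 3 days. Gems were then counted per 100 nuclei.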
smiles,measurement,setting,value
O=C([O-])CCCc1ccccc1.[Na+] [SODIUM PHENYLBUTYRATE],half-life,[1],90 min
NC(=O)C1CCN(c2nc(-c3ccc(Br)cc3)cs2)CC1,t1/2,Liver,12 min
same,Activity,[2],Active
same,Papp,Caco-2 [3],30.7 ×10⁻⁶ cm/s
same,Activity,[4],Dose-dependent effect
same,Papp,Caco-2 [5],12.1 ×10⁻⁶ cm/s
same,Activity,[6],1.22 µM
same,IC50,[7],Not Active
same,Activity,[8],268%
CCCC(=O)[O-].[Na+] [SODIUM BUTYRATE],half-life,[1],6 min
CC(C)Oc1cccc(-c2cnc(N3CCC(C(N)=O)CC3)s2)c1,t1/2,Liver,30 min
same,concentration at 24 h,[9],60 nM
same,t1/2,Brain [10],326 min
same,concentration at 0.25 h,[11],1200 nM
same,Drug uptake,Brain [12],0 µmol/kg
same,t1/2,Plasma [13],347 min
same,Papp,Caco-2 [3],6.1 ×10⁻⁶ cm/s
same,Kp,[14],0.29
same,concentration at 2 h,[15],600 nM
same,Drug uptake,Brain [16],0.6 µmol/kg
same,Drug uptake,Brain [17],0.023 µmol/kg
same,Papp,Caco-2 [5],0.3 ×10⁻⁶ cm/s
same,concentration at 12 h,[18],19 nM
same,Drug uptake,Brain [19],1.28 µmol/kg
same,concentration at 8 h,[20],25 nM
same,concentration at 0.083 h,[21],3720 nM
same,Activity,[6],0.077 µM
same,concentration at 4 h,[22],2.8 nM
same,AUClast,Plasma [23],1857 ng·h/mL
same,Drug uptake,Brain [24],0.31 µmol/kg
same,AUC,Brain [25],607 ng·h/mL
same,pIC50,[7],6.10
same,Activity,[8],709%
same,AUClast,Brain [26],546 ng·h/mL
same,Drug uptake,Brain [27],0.083 µmol/kg
same,concentration at 0.5 h,[28],1200 nM
same,AUC,Plasma [29],1429 ng·h/mL
same,Drug uptake,Brain [30],0.23 µmol/kg
same,Cmax,Plasma [31],3720 nM
same,Drug uptake,Brain [32],0.4 µmol/kg
same,concentration at 1 h,[33],1270 nM
same,Drug uptake,Brain [34],0 µmol/kg
same,Cmax,Brain [35],1.28 µmol/kg
O=C(O)C1CCN(c2nc(-c3ccc(Br)cc3)cs2)CC1,Papp,Caco-2 [3],32.6 ×10⁻⁶ cm/s
same,Papp,Caco-2 [5],12 ×10⁻⁶ cm/s
same,Activity,[6],4.87 µM
same,pIC50,[7],5.80
same,Activity,[8],554%
NC(=O)C1CCN(c2nnc(-c3ccc4c(c3)OCCCO4)s2)CC1,t1/2,Liver,> 60 min
same,Papp,Caco-2 [3],21.2 ×10⁻⁶ cm/s
same,Papp,Caco-2 [5],51.2 ×10⁻⁶ cm/s
same,Activity,[6],0.122 µM
same,pIC50,[7],5.49
same,Activity,[8],257%
COc1nc(-c2ccccc2)nnc1-c1ccccc1,Activity,[2],Active
same,Activity,[4],Dose-dependent effect
CSc1ccc(-c2cnc(N3CCC(C(N)=O)CC3)s2)cc1,t1/2,Liver,2 min
same,Papp,Caco-2 [3],1.6 ×10⁻⁶ cm/s
same,Papp,Caco-2 [5],0.2 ×10⁻⁶ cm/s
same,Activity,[6],0.031 µM
same,pIC50,[7],4.40
same,Activity,[8],576%
NC(=O)C1CCN(c2ncc(-c3ccc4c(c3)OCCCO4)s2)CC1,t1/2,Liver,30 min
same,Papp,Caco-2 [3],13.1 ×10⁻⁶ cm/s
same,Activity,[36],inactive
same,Papp,Caco-2 [5],9.9 ×10⁻⁶ cm/s
same,Activity,[6],0.038 µM
same,pIC50,[7],5.49
same,Activity,[8],370%
CC(C)Oc1cccc(-c2ccnc(N3CCC(C(N)=O)CC3)n2)c1,t1/2,Liver,18 min
same,Papp,Caco-2 [3],40.1 ×10⁻⁶ cm/s
same,Papp,Caco-2 [5],17.3 ×10⁻⁶ cm/s
same,Activity,[6],0.154 µM
same,pIC50,[7],5.00
same,Activity,[8],298%
O=C(Nc1ccccc1)C1CCN(c2ncc(-c3ccc4c(c3)OCCCO4)s2)CC1,t1/2,Liver,< 15 min
same,Activity,[6],0.049 µM
same,pIC50,[7],5.40
same,Activity,[8],353%
